Activity calls are given as the source filed them.
Assays:
SK-OV-3 [1] = assay: Induction of ferroptosis-mediated antitumor activity against human SK-OV-3 cells xenografted in BALB/C nu/nu mouse assessed as reduction in total glutathione level in tumor at 25 mg/kg, ip administered every 2 days for 40 days by biochemical analysis; format: functional, organism-based; conditions: time 40.0 day
Method in brief: (§1)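 U-87 MG or SKOV-3 sc xenografts (1 × 10^8 cells/mL) in female BALB/c nu/nu mice, 4 per group. Given 25 mg/kg ip in 100 μL every 2 days, or saline. Tumors harvested on day 40 and assayed for LPO, MDA, lactic acid, total glutathione (GSH + GSSG), ATP and Fe2+.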

Mus musculus [2] = assay: Upregulation of Ptgs2 mRNA expression in tumor of BALB/C nu/nu mouse xenografted with human U-87 MG cells at 25 mg/kg, ip administered every 2 days for 40 days by qPCR analysis; format: functional, organism-based; conditions: time 40.0 day
Method in brief: (§2)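 Female BALB/c nu/nu mice, 10 weeks old, 4 per group. Inoculated s.c. with 1 × 10^8 cells/mL of log-phase U-87 MG or SKOV-3 cells. Dosed i.p. with 100 μL at 25 mg/kg every 2 days; controls got 100 μL saline. Tumors harvested on day 40. RNA extracted from about 20 mg of tissue. qPCR panel of 69 genes, 40 cycles (94 °C 20 s, 60 °C 34 s). Analysed by 2–ΔΔCt; fold ≥1.5 taken as increased.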

Mus musculus [3] = assay: Upregulation of Akr1c3 mRNA expression in tumor of BALB/C nu/nu mouse xenografted with human U-87 MG cells at 25 mg/kg, ip administered every 2 days for 40 days by qPCR analysis; format: functional, organism-based; conditions: time 40.0 day
Method in brief: (§3)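 Female BALB/c nu/nu mice bearing sc U-87 MG or SKOV-3 xenografts were dosed ip at 25 mg/kg (100 μL) every 2 days, or given saline, and tumors were taken at day 40. RNA was extracted from about 20 mg of tissue. qPCR ran 40 cycles (95 °C 15 min; 94 °C 20 s; 60 °C 34 s) on a 69-gene panel. Fold change was by 2^–ΔΔCt, with ≥1.5 counted as increased.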

U-87MG ATCC [4] = assay: Antitumor activity against human U-87 MG cells xenografted in BALB/C nu/nu mouse assessed as reduction in tumor growth at 25 mg/kg, ip administered every 2 days for 40 days; format: functional, organism-based; conditions: time 40.0 day
Method in brief: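 Female BALB/c nu/nu mice, 10 weeks old, 4 per group. Received subcutaneous U-87 MG or SKOV-3 cells (1 × 10^8 cells/mL, harvested in log phase). Dosed ip with 100 μL at 25 mg/kg every 2 days; controls got 100 μL saline on the same schedule. Sacrificed at 40 days; tumors weighed, volume = ab²/2. Tumor sections (6 μm, paraffin) stained by immunofluorescence for Ki67 or CD31 with Alexa Fluor 488 secondary.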

U-87MG ATCC [5] = assay: Induction of ferroptosis-mediated antitumor activity against human U-87 MG cells xenografted in BALB/C nu/nu mouse assessed as increase in lactic acid level in tumor at 25 mg/kg, ip administered every 2 days for 40 days by biochemical analysis; format: functional, organism-based; conditions: time 40.0 day; method in brief: as §1
Mus musculus [6] = assay: Upregulation of Nrf2 mRNA expression in tumor of BALB/C nu/nu mouse xenografted with human U-87 MG cells at 25 mg/kg, ip administered every 2 days for 40 days by qPCR analysis; format: functional, organism-based; conditions: time 40.0 day; method in brief: as §2
Mus musculus [7] = assay: Upregulation of Htra2 mRNA expression in tumor of BALB/C nu/nu mouse xenografted with human U-87 MG cells at 25 mg/kg, ip administered every 2 days for 40 days by qPCR analysis; format: functional, organism-based; conditions: time 40.0 day; method in brief: as §2
Mus musculus [8] = assay: Upregulation of Lpcat3 mRNA expression in tumor of BALB/C nu/nu mouse xenografted with human U-87 MG cells at 25 mg/kg, ip administered every 2 days for 40 days by qPCR analysis; format: functional, organism-based; conditions: time 40.0 day; method in brief: as §2
Mus musculus [9] = assay: Upregulation of PPIF mRNA expression in tumor of BALB/C nu/nu mouse xenografted with human U-87 MG cells at 25 mg/kg, ip administered every 2 days for 40 days by qPCR analysis; format: functional, organism-based; conditions: time 40.0 day; method in brief: as §2
U-87MG ATCC [10] = assay: Induction of ferroptosis-mediated antitumor activity against human U-87 MG cells xenografted in BALB/C nu/nu mouse assessed as reduction in ATP level in tumor at 25 mg/kg, ip administered every 2 days for 40 days by biochemical analysis; format: functional, organism-based; conditions: time 40.0 day; method in brief: as §1
OVCAR-3 = assay: Induction of apoptosis in human OVCAR-3 cells assessed as increase cleaved PARP expression at 5 to 10 nM incubated for 48 hrs by immunoblot analysis; format: functional, cell-based; conditions: dose 5-10 nM
Method in brief: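 OVCAR-3 cells were grown in DMEM with 20% FBS and 0.01 μg/mL insulin. They were treated for 48 h at 0, 0.25, 2.5, 5 and 10 nM. Lysates were made in SDS–urea, sonicated and run on SDS-PAGE, then transferred to nitrocellulose. Blots were probed with anti-PARP (1:1000; full-length and cleaved) and anti-actin loading control (1:10,000), with HRP/ECL detection.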

Mus musculus [11] = assay: Upregulation of Gpx4 mRNA expression in tumor of BALB/C nu/nu mouse xenografted with human SK-OV-3 cells at 25 mg/kg, ip administered every 2 days for 40 days by qPCR analysis; format: functional, organism-based; conditions: time 40.0 day; method in brief: as §2
[12] = Selectivity index, ratio of IC50 for cytotoxicity against human U-87 MG cells to IC50 for cytotoxicity against human OVCAR-3 cells; format: toxicity, cell-based; conditions: U-87 MG cells versus OVCAR-3 cells, read-out: Ratio IC50
Mus musculus [13] = assay: Upregulation of Rpl8 mRNA expression in tumor of BALB/C nu/nu mouse xenografted with human SK-OV-3 cells at 25 mg/kg, ip administered every 2 days for 40 days by qPCR analysis; format: functional, organism-based; conditions: time 40.0 day; method in brief: as §2
SK-OV-3 [14] = assay: Induction of ferroptosis-mediated antitumor activity against human SK-OV-3 cells xenografted in BALB/C nu/nu mouse assessed as increase in […] level in tumor at 25 mg/kg, ip administered every 2 days for 40 days by biochemical analysis; format: functional, organism-based; conditions: time 40.0 day; method in brief: as §1
SK-OV-3 [15] = assay: Induction of ferroptosis-mediated antitumor activity against human SK-OV-3 cells xenografted in BALB/C nu/nu mouse assessed as reduction in GPX4 protein expression in tumor at 25 mg/kg, ip administered every 2 days for 40 days by immunofluoresence staining based assay; format: functional, organism-based; conditions: time 40.0 day
Method in brief: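 Xenografts of U-87 MG or SKOV-3 (1 × 10^8 cells/mL, sc) in female BALB/c nu/nu mice, 4 per group. Treated ip at 25 mg/kg in 100 μL every 2 days versus saline, tumors collected at day 40. Paraffin sections (6 μm) were blocked at 37 °C for 30 min, then incubated with rabbit anti-GPX4 or anti-FTH1 and then Alexa Fluor 488 anti-rabbit, each for 45 min at 37 °C.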

Mus musculus [16] = assay: Upregulation of Cbs mRNA expression in tumor of BALB/C nu/nu mouse xenografted with human U-87 MG cells at 25 mg/kg, ip administered every 2 days for 40 days by qPCR analysis; format: functional, organism-based; conditions: time 40.0 day; method in brief: as §3
Mus musculus [17] = assay: Upregulation of Hspb5 mRNA expression in tumor of BALB/C nu/nu mouse xenografted with human U-87 MG cells at 25 mg/kg, ip administered every 2 days for 40 days by qPCR analysis; format: functional, organism-based; conditions: time 40.0 day; method in brief: as §2

COc1cc(C(=O)c2cn(-c3ncccn3)cc2-c2ccco2)cc(OC)c1OC
active: Activity (SK-OV-3 [1]) | Activity (Mus musculus [2]) | Activity (Mus musculus [3]) | Activity (U-87MG ATCC [4]) | Activity (U-87MG ATCC [5]) | Activity (Mus musculus [6]) | Activity (Mus musculus [7]) | Activity (Mus musculus [8]) | Activity (Mus musculus [9]) | Activity (U-87MG ATCC [10]) | Activity (OVCAR-3) | Activity (Mus musculus [11]) | Activity (Mus musculus [13]) | Activity (SK-OV-3 [14]) | Activity (SK-OV-3 [15]) | Activity (Mus musculus [16]) | Activity (Mus musculus [17])
3.5: selectivity ratio [12]

Source: ChEMBL document CHEMBL5236592, “Induction of Ferroptosis in Glioblastoma and Ovarian Cancers by a New Pyrrole Tubulin Assembly Inhibitor” (J Med Chem, 2022)
